Experimental data: ChEMBL document CHEMBL5696442, “Discovery of type II inhibitors of TGFβ-activated kinase 1 (TAK1) and mitogen-activated protein kinase kinase kinase kinase 2 (MAP4K2)” (J Med Chem, 2015)
Calls of active or inactive are those of the source. The calls are words filed in the database; no cut-off is given here.

Legend:
[1] = target: T1, Mitogen-activated protein kinase kinase kinase kinase 2 (Homo sapiens) (UniProt Q12851); assay: Inhibition of MAP4K2 Lys1 labeling site in human A-375 cells at 0.5 uM by KiNativ Profiling analysis relative to control; assay type: cell-based
T1 sequence (whole entry): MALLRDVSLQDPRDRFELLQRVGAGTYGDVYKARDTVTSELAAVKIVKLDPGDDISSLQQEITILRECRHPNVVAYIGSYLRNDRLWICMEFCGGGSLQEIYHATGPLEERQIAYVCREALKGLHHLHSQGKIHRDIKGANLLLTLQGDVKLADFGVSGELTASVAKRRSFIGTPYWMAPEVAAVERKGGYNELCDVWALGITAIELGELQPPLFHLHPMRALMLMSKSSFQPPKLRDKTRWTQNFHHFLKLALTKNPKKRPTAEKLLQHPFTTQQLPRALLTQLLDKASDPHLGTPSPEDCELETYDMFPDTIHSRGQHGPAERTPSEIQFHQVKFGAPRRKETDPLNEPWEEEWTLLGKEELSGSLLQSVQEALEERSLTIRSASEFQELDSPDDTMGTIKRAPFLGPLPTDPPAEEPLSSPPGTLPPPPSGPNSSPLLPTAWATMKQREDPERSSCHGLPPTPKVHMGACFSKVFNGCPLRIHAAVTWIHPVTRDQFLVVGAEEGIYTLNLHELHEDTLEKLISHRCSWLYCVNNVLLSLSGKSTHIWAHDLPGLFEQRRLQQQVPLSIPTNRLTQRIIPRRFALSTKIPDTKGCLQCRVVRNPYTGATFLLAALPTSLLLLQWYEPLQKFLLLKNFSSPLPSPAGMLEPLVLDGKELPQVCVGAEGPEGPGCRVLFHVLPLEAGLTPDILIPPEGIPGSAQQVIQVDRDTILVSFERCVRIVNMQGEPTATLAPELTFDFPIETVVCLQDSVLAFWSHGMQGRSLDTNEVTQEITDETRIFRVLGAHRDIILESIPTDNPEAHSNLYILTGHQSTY

[2] = target: T2, Mitogen-activated protein kinase kinase kinase 7 (Homo sapiens) (UniProt O43318); assay: Inhibition of TAK1 Lys2 labeling site in human A-375 cells at 0.5 uM by KiNativ Profiling analysis relative to control; assay type: cell-based
T2 sequence (whole entry): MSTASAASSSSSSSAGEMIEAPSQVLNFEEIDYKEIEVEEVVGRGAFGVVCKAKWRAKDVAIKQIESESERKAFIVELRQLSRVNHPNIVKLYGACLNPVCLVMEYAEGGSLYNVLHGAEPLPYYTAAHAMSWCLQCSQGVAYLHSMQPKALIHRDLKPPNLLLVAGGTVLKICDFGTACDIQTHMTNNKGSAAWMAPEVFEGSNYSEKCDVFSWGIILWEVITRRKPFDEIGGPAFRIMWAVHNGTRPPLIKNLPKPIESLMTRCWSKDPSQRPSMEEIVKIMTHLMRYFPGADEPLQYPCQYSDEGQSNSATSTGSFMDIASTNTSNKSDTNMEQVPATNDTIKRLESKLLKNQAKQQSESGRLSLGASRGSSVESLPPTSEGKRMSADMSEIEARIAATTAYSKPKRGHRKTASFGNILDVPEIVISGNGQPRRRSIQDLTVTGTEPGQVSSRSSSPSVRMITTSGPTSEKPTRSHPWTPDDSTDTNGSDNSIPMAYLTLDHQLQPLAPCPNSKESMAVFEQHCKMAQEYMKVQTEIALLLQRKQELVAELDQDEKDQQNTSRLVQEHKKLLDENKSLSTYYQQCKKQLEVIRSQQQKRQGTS

[3] = target: T3, Mitogen-activated protein kinase kinase kinase kinase 2 (Homo sapiens, UniProt Q12851); assay: Inhibition of MAP4K2 (unknown origin) Lys1 labeling site by KiNativ Profiling analysis
T3 sequence (Q12851 whole entry): T1 sequence (whole entry)

[4] = target: T4, Mitogen-activated protein kinase kinase kinase 7 (Homo sapiens, UniProt O43318); assay: Inhibition of TAK1 (unknown origin) Lys2 labeling site by KiNativ Profiling analysis
T4 sequence (O43318 whole entry): T2 sequence (whole entry)

MEF [5] = assay: Inhibition of IL-1 induced p38 MAPK phosphorylation level in TAK1 deficient mouse MEF cells incubated for 1 hr followed by IL-1 stimulation by Western blot analysis; assay type: functional, cell-based; conditions: dose <= 500.0 nM
In short: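 WT and TAK1-null MEFs were grown in DMEM with 10% FBS and held in 0.1% FBS for 16 h. Compound was added 1 h before mouse IL-1α (5 ng/mL, 10 min). Cells were lysed in ice-cold buffer and extracts cleared at 16000g. Phospho-p38 was detected by Western blot.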

MEF [6] = assay: Inhibition of TGF-beta induced p38 MAPK phosphorylation level in TAK1 deficient mouse MEF cells incubated for 1 hr followed by TGF-beta stimulation by Western blot analysis; assay type: functional, cell-based; conditions: dose <= 500.0 nM
In short: (§1)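 In serum-starved WT and TAK1–/– MEFs (0.1% FBS, 16 h), inhibitor was added 1 h before TGFβ (50 pM, 45 min). Cleared lysates were immunoblotted for phospho-SMAD2 and phospho-p38.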

MEF [7] = assay: Inhibition of TGF-beta induced SMAD2 phosphorylation level in TAK1 deficient mouse MEF cells at upto 500 nM incubated for 1 hr followed by TGF-beta stimulation by Western blot analysis; assay type: functional, cell-based; in short: as §1
[8] = target: Mitogen-activated protein kinase 8 (Homo sapiens, UniProt P45983); assay: Inhibition of JNK1 Lys2 labeling site in human A-375 cells at 0.5 uM by KiNativ Profiling analysis relative to control; assay type: cell-based
Mitogen-activated protein kinase 8, sequence (P45983 whole entry): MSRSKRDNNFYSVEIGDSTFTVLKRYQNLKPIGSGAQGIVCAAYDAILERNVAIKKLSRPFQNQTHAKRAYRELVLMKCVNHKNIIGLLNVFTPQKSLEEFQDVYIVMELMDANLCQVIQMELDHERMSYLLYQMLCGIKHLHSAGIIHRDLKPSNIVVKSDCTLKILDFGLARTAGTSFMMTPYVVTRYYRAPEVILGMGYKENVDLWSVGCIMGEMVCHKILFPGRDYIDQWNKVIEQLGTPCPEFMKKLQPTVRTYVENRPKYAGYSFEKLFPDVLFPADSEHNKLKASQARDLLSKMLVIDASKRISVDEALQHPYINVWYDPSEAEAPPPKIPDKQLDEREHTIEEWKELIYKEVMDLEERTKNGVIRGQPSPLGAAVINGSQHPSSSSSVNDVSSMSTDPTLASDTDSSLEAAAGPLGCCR

[9] = target: Protein kinase C beta type (Homo sapiens) (UniProt P05771); assay: Inhibition of PKCb Lys2 labeling site in human A-375 cells at 0.5 uM by KiNativ Profiling analysis relative to control; assay type: cell-based
Protein kinase C beta type (Homo sapiens), sequence (P05771 2-671 limits assumed): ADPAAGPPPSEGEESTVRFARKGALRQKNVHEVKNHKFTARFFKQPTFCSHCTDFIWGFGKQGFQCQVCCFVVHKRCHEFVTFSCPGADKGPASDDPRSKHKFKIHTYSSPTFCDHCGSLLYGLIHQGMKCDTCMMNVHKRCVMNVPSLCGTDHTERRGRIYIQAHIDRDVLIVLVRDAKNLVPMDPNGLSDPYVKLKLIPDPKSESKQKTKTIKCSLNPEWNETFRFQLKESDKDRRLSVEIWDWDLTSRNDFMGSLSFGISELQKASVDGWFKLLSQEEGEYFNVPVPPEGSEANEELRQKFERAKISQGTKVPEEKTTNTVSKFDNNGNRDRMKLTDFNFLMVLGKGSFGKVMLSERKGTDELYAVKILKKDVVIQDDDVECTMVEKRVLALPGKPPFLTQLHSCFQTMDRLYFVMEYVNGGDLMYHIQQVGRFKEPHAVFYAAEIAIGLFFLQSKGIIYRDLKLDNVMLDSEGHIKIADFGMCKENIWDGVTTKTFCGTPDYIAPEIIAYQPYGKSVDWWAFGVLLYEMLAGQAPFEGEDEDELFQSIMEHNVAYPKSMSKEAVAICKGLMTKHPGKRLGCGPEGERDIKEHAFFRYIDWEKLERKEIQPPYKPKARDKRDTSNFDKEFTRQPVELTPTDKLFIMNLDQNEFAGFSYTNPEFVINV

[10] = target: T5, Serine/threonine-protein kinase Chk1 (Homo sapiens) (UniProt O14757); assay: Inhibition of CHK1 Lys2 labeling site harbouring DIKPENLLLDER in human A-375 cells at 0.05 uM by KiNativ Profiling analysis relative to control; assay type: cell-based
T5 sequence (whole entry): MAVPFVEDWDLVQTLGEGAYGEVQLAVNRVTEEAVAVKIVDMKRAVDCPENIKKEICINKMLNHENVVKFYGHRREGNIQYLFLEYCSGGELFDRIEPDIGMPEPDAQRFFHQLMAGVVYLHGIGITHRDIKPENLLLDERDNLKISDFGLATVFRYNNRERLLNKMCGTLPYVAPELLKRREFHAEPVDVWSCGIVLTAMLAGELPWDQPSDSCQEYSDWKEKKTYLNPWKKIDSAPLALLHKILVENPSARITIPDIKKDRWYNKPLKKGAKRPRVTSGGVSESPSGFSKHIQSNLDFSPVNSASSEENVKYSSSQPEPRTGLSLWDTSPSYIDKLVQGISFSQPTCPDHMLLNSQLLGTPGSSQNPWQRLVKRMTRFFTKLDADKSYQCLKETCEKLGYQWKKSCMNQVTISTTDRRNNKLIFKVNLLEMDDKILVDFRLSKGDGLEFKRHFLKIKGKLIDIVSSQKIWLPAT

[11] = target: Ribosomal protein S6 kinase alpha-1 (Homo sapiens) (UniProt Q15418); assay: Inhibition of RSK1 Protein Kinase Domain in human A-375 cells at 0.05 uM by KiNativ Profiling analysis relative to control; assay type: cell-based
Ribosomal protein S6 kinase alpha-1 (Homo sapiens), sequence (Q15418 whole entry, the tested form may be a part): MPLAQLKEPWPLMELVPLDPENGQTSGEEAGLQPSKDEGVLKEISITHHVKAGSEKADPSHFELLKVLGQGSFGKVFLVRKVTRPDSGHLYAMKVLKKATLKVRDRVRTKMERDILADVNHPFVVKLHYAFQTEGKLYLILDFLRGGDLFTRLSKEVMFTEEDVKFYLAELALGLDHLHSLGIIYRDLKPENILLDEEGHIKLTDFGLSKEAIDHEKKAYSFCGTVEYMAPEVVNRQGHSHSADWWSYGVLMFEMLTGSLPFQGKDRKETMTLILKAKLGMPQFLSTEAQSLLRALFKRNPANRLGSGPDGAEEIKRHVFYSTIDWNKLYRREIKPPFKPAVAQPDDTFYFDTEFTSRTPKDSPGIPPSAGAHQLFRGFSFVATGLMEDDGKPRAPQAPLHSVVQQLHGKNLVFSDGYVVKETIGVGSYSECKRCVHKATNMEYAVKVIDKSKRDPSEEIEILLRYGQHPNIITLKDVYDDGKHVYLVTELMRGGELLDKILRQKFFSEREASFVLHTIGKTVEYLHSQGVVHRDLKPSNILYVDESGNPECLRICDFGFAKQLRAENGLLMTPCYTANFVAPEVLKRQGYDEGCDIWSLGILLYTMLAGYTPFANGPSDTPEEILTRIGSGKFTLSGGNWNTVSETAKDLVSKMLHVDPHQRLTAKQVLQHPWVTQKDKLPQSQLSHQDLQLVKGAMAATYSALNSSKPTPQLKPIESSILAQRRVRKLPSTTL

SMILES	inhibition [1] [%]	inhibition [2] [%]	IC50 [3] [nM]	IC50 [4] [nM]	inhibition (MEF [5])	inhibition (MEF [6])	inhibition (MEF [7])	inhibition [8] [%]	inhibition [9] [%]	inhibition [10] [%]	inhibition [11] [%]
CNc1cc(Oc2cc(C(=O)Nc3cc(-n4cnc(C)c4)cc(C(F)(F)F)c3)ccc2C)ncn1	79.7	29.3	129	> 1110	Dose-Dependent Effect	Dose-Dependent Effect	inactive				
CCN1CCN(Cc2ccc(NC(=O)c3ccc(C)c(Oc4ccnc5[nH]ccc45)c3)cc2C(F)(F)F)CC1	> 99.5	97.1		149	Dose-Dependent Effect	Dose-Dependent Effect	Active	73.7	65	49.4	-4.7
CCN1CCN(Cc2ccc(NC(=O)c3ccc(C)c(/C=C/c4cnc5[nH]ccc5c4OC)c3)cc2C(F)(F)F)CC1			98	41				40.6	48.2	8.3	1.4
CNc1cc(Oc2cc(C(=O)Nc3cc(N4CCN(C)CC4)cc(C(F)(F)F)c3)ccc2C)ncn1	85.3	7	37.2	2700	Dose-Dependent Effect	Dose-Dependent Effect	inactive				
